Consider 37 variants from the RNAGym collection of RNA variant scans (doi:10.1126/science.aae0568).

Fewer inactive variants are shown than the library holds.

B1: tRNA (parent)
chain: GUUCCGUUGGCGUAAUGGUAACGCGUCUCCCUCCUAAGGAGAAGACUGCGGGUUCGAGUCCCGUACGGAACG

Variants of B1 are the subject of this data set. As to the kind of experiment: yeast fitness relative to wild type (ratio to wild type); higher = fitter; tRNA-Arg(CCU), competitive growth, 37 C, YPD. Summed up:
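Amplicons of the tRNA-Arg(CCU) gene were sequenced, 100-nucleotide paired-end, from the start population and from each end population of a pooled yeast competition. The competition, in six parallel replicates, lasted 24 hours in YPD at 37°C. Fitness relative to wild type was calculated from changes in genotype frequencies. Genotypes had to have ≥ 100 starting reads, and estimates < 0.5 were set to 0.5.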
With GUUCCGUUGGCGUAAUGGUAACGCGUCUCGGUCCUAAGGAGAAGACUGCGGGUUCGAGUCCCGCCCGGAACG [C30G C31G U64C A65C], the yeast fitness is at most 0.5.
For GUUCCGUUGGCGUAAUGGUAACGCGUCUCGCUCCAAAGGAGAAGACUGCGGGUUCGAGUCCCGUCCGGAACG [C30G U35A A65C], the yeast fitness is at most 0.5.
Consider GUUCCGUUGGCGUAAUGGUAACGCGUCUCGCUACUAAGGAGAAGACUGAGGGUUCGAGUCCCGUACGGAACG [C30G C33A C49A], for which the yeast fitness came out at 0.618.
The figure for GUUCCGUUGGCGUAAUGGUAACGCGUCUCGCUCGUAAGGAGAAGACUGCGGGUUCGAGUCCCCUACGGAACG [C30G C34G G63C] is at most 0.5; for GUUCCGUUGGCGUAAUGGUAACGCGUCUCGGUCCUAAGGAGAGGACUGCGGGUUCCAGUCCCGUACGGAACG [C30G C31G A43G G56C] it is at most 0.5.
In the case of GUUCCGUUGGCGUAAUGGUAACGCGUCUCGCUCCUAAGGAGAAAACUACGGGUUCGAAUCCCGUACGGAACG [C30G G44A G48A G58A], the yeast fitness is at most 0.5.
In the case of GUUCCGUUGGCGUAAUGGUAACGCGUCUCGCUCCUAAGCAGAAGACUGCGGGUUAGAGUCCCGUACGGAACG [C30G G39C C55A], the yeast fitness was at most 0.5.
On to GUUCCGUUGGCGUAAUGGUAACGCGUCUCGCUCCUAAGGAGAAGACUGAGGGCUCGAGUCCCAUAGGGAACG [C30G C49A U53C G63A C66G], for which the yeast fitness was at most 0.5.
Next, GUUCCGUUGGCGUAAUGGUAACGCGUCUCGCUCCUAAGGAGAAGACUGCGGGUUUGAGUCCCGUACGGAACG [C30G C55U]: 0.622; GUUCCGUUGGCGUAAUGGUAACGCGUCUCGUUCCUAAGGAGAAGACUGCGGGUUCGAGUCCCGUACGGAACG [C30G C31U]: 0.678; GUUCCGUUGGCGUAAUGGUAACGCGUCUCGCUCCUAAGCAGAAGACUGCGGGUUCGAGUCCCGUACGGAACG [C30G G39C]: 0.579.
Take GUUCCGUUGGCGUAAUGGUAACGCGUCUCGCUCCUAAGGAGAAGACUGGGGGUUCGAGUCCCGUACGGAACG [C30G C49G]: the yeast fitness worked out at 0.635.
The figure for GUUCCGUUGGCGUAAUGGUAACGCGUCUCGGUCCUAACGAGAAGAGUGCGGGUUCGAGUCCCGUACGGAACG [C30G C31G G38C C46G] is 0.768.
As for GUUCCGUUGGCGUAAUGGUAACGCGUCUCGCUCCUAAGGAGAAGACUGCGGGUUGGAGACCCGGACGGAACG [C30G C55G U59A U64G], the yeast fitness was at most 0.5.
GUUCCGUUGGCGUAAUGGUAACGCGUCUCGCUCCUAAGGACAAGACUGCGGGUUCGUGUCCCGUACGGAACG [C30G G41C A57U]: the yeast fitness was at most 0.5.
On to GUUCCGUUGGCGUAAUGGUAACGCGUCUCGCUGUUAAGGAGUAGACUGCGGGUUAGAGUCCCGUACGGAACG [C30G C33G C34U A42U C55A], for which the yeast fitness is at most 0.5.
Take GUUCCGUUGGCGUAAUGGUAACGCGUCUCGCUCCUAAGGAGAAGACUGCGGGUUCCAGUCCUGUACGGAACG [C30G G56C C62U]: the yeast fitness is at most 0.5.
GUUCCGUUGGCGUAAUGGUAACGCGUCUCGCUGCUAAGGAGAAGACUGCGGGUUCGAGUGCCGUACGGACCG [C30G C33G C60G A70C]: the yeast fitness is at most 0.5.
Consider GUUCCGUUGGCGUAAUGGUAACGCGUCUCGCUCCUAAAGAGAAGACUGCGGGUUCGAGUCCCGUACGGAACG [C30G G38A], for which the yeast fitness was 0.572.
In the case of GUUCCGUUGGCGUAAUGGUAACGCGUCUCGGUCCUAACGAGAAGAGUGCGGGUUCGAGUCCCGUACGGCACG [C30G C31G G38C C46G A69C], the yeast fitness was determined as 0.572.
The figure for GUUCCGUUGGCGUAAUGGUAACGCGUCUCGCUCCUAAGGAGAAGACUCCGGGUUCGAGUCCCGUACGGAACG [C30G G48C] is 0.624; for GUUCCGUUGGCGUAAUGGUAACGCGUCUCGCUCCUAAGGAGAAGACUACGGGUUCGAGUCCCGUACGGAACG [C30G G48A] it is 0.633; for GUUCCGUUGGCGUAAUGGUAACGCGUCUCGCUCUUUAGGAGAAGACUGCGGGUUCGAGUCCCGUUCGGAACG [C30G C34U A36U A65U] it is 0.612.
As to GUUCCGUUGGCGUAAUGGUAACGCGUCUCGCUGCUAAGGAGAAGACUCCGGGUUCGAGUACCGUACGGAACG [C30G C33G G48C C60A], the yeast fitness was 0.586.
Take GUUCCGUUGGCGUAAUGGUAACGCGUCUCGCUCCUAAGGAGAAAACUGCGGGUUCGAGUCCCAUACGGAACG [C30G G44A G63A]: the yeast fitness is at most 0.5.
On to GUUCCGUUGGCGUAAUGGUAACGCGUCUCGCUCCUAAGCAGAAGACUGCGGGUUCGAGCCCCCUACGGAACG [C30G G39C U59C G63C], for which the yeast fitness is 0.558.
As for GUUCCGUUGGCGUAAUGGUAACGCGUCUCGCACCUAAGGAGAAGACUGCGGGUUCGAGUCCCGUAUGGAACG [C30G U32A C66U], the yeast fitness was at most 0.5.
As to GUUCCGUUGGCGUAAUGGUAACGCGUCUCGCUGCUAAGGAGAAGACUGCGGGUUCGAGUGCCGUACGGAACG [C30G C33G C60G], the yeast fitness is at most 0.5.
Consider GUUCCGUUGGCGUAAUGGUAACGCGUCUCGCUCCUAAGGAGAAGACUGAGGGUGCGAGUCCCGUACGGAACG [C30G C49A U54G], for which the yeast fitness is at most 0.5.
As to GUUCCGUUGGCGUAAUGGUAACGCGUCUCGCUUCUAAGGAGAAGACUGUGGGUUCAAGUCCCGUACGGAACG [C30G C33U C49U G56A], the yeast fitness was at most 0.5.
With GUUCCGUUGGCGUAAUGGUAACGCGUCUCGCUACUAAGGAGAAGACUGCAGAUUCGAGUUGCGUACGGAACG [C30G C33A G50A G52A C60U C61G], the yeast fitness is at most 0.5.
In the case of GUUCCGUUGGCGUAAUGGUAACGCGUCUCGCUCCUAAGGAGAAGAGUGCGGGUUCGAGUCCCGUACGGAACG [C30G C46G], the yeast fitness came out at 0.693.
Turning to GUUCCGUUGGCGUAAUGGUAACGCGUCUCGUUCCUAAGGAGAAGACUGCGGGUUCGAGUCGCGUACGGAACG [C30G C31U C61G], the yeast fitness turned out to be 0.557.
The figure for GUUCCGUUGGCGUAAUGGUAACGCGUCUCGCUCUUAAGGAGAAGACAGAGGGUUCGAGUCCCGUACGGAACG [C30G C34U U47A C49A] is 0.691.
Take GUUCCGUUGGCGUAAUGGUAACGCGUCUCGCUCCUAAGGAGAAGACUACGGGCUCGAGUCCCGUACGGAUCG [C30G G48A U53C A70U]: the yeast fitness is at most 0.5.
As to GUUCCGUUGGCGUAAUGGUAACGCGUCUCGCUCCUAAGGAGAAGACUGCGGGUUCGAGUCUCGUACGAAACG [C30G C61U G68A], the yeast fitness is 0.541.
For the variant GUUCCGUUGGCGUAAUGGUAACGCGUCUCGCACCUAAGGUGCAGACUGCGGGUUCGAGUCCCGUCCGGAACG [C30G U32A A40U A42C A65C], the yeast fitness was at most 0.5.
